Measurements gathered from unrelated publications.
Compare with care: the assays were run in different laboratories.
OGT: UDP-N-acetylglucosamine--peptide N-acetylglucosaminyltransferase 110 kDa subunit (OGT, Homo sapiens, UniProt O15294)
OPRD1: Delta-type opioid receptor (OPRD1, Homo sapiens, UniProt P41143)
gag-pol reverse transcriptase: Gag-Pol polyprotein, reverse transcriptase (gag-pol, Human immunodeficiency virus 1, UniProt P03366)
ADRA2A: Alpha-2A adrenergic receptor (ADRA2A, Homo sapiens, UniProt P08913)
HTR3A: 5-hydroxytryptamine receptor 3A (HTR3A, Homo sapiens, UniProt P46098)

Structure (SMILES)	target	assay	conditions	IC50
CC[C@H](C)[C@H](NC(=O)[C@H](CO)NC(=O)[C@H](Cc1ccc(O)cc1)NC(=O)[C@H](CCCCN)NC(=O)[C@@H]1CCCN1C(=O)[C@H](CCSC)NC(=O)[C@@H](N)Cc1ccccc1)C(=O)N[C@H](C(=O)N[C@@H](Cc1ccccc1)C(=O)O)[C@@H](C)CC	OGT	enzyme activity, inhibitor, fluorescence		120 µM
CC(C)[C@@H]1CN([C@@H](CNCc2ccccc2)C(C)C)CCN1CCc1ccccc1	OPRD1	cell-free assay		> 10 µM
Cc1cn([C@@H]2CC[C@H](OC(C(=O)O)C(=O)O)C2)c(=O)[nH]c1=O (relative stereo)	gag-pol reverse transcriptase	enzyme activity, inhibitor, radiometric		42 µM
CC(CCc1ccccc1)NC(C)C(O)c1ccc(O)cc1 (centres unmarked)	ADRA2A	ligand displacement, radioligand		9.39 µM
CC(C)Cc1ccc([C@@H](C)C(=O)O)cc1	Histone acetyltransferase p300 (EP300, Homo sapiens, UniProt Q09472)	enzyme activity, inhibitor, mobility shift		~6000 µM
CCCC[C@H](CNCc1ccccc1)N1CCN(CC(C)C)[C@H](Cc2ccc(O)cc2)C1	OPRD1	cell-free assay		> 10 µM
CC[C@H](C)[C@H](NC(=O)[C@H](CO)NC(=O)[C@H](Cc1ccc(O)cc1)NC(=O)[C@H](CCCCN)NC(=O)[C@@H]1CCCN1C(=O)[C@H](CCSC)NC(=O)[C@H](Cc1ccccc1)NC(=O)[C@H](CCSC)NC(=O)[C@@H](NC(=O)[C@@H]1CCCN1)C(C)C)C(=O)N[C@H](C(=O)N[C@@H](Cc1ccccc1)C(=O)O)[C@@H](C)CC	OGT	enzyme activity, inhibitor, fluorescence		20 µM
Cc1cn([C@@H]2C=C[C@H](OC(P(=O)(O)O)P(=O)(O)O)C2)c(=O)[nH]c1=O (relative stereo)	gag-pol reverse transcriptase	enzyme activity, inhibitor, radiometric		204 µM
CC(C)[C@H](CNCc1ccccc1)N1CCN(CCC2CC3CCC2C3)[C@@H](Cc2ccccc2)C1 (some centres unmarked)	OPRD1	cell-free assay		> 10 µM
CCOC(=O)c1cncn1[C@H](C)c1ccc(C2(C(F)(F)F)N=N2)cc1	HTR3A	ion current, two-electrode voltage clamp	oocytes	9 µM
CNC[C@H](Cc1ccc(O)cc1)NC[C@H](Cc1ccc(O)cc1)NCC1CCCCCC1	OPRD1	cell-free assay		> 10 µM
COc1ncccc1-c1cnn2ccc(N3CCN(C(=O)OC(C)C)CC3)nc12	ADRA2A	cell-free assay		> 30 µM
CN1CCN(C2=Nc3ccccc3Oc3ccc(Cl)cc32)CC1	HTR3A	ligand displacement, radioligand		0.377 µM
CCC[C@H](CNC)NC[C@H](Cc1ccc(O)cc1)NCCC1CCCC1	OPRD1	cell-free assay		> 10 µM
C[C@@H](NC(=O)[C@@H](N)Cc1ccc(O)cc1)C(=O)NCC(=O)N[C@H](CC(=O)NNC(=O)C[C@H](Cc1ccccc1)NC(=O)CNC(=O)[C@@H](C)NC(=O)[C@@H](N)Cc1ccc(O)cc1)Cc1ccccc1	OPRD1	ligand displacement, radioligand		0.00145 µM
CN1CCC(=C2c3ccccc3CCc3sccc32)CC1	ADRA2A	calcium signal, antagonist		7.25 µM
CNC[C@@H](Cc1ccc(O)cc1)N1CCN(CCc2cccc(C)c2)[C@@H](C(C)C)C1	OPRD1	cell-free assay		> 10 µM
CCN(CC)C(=O)C1CN2CCc3cc(OC)c(OC)cc3C2CC1OC(C)=O (centres unmarked)	ADRA2A	calcium signal, antagonist		0.45 µM
C[C@H](N)Cn1ncc2ccc3c(c21)CCCO3	HTR3A	ligand displacement, radioligand		31.7 µM
CC(C)c1ccc(O)c(=O)c(O)c1	gag-pol reverse transcriptase	enzyme activity, inhibitor, FRET		0.308 µM
